High-throughput results from PubChem.
Shown are actives, neighbours in structure and some others; about 1.8% of the full set was active somewhere.
Mot1-301 SUMO: inhibitors of SUMOylation pathway: yeast Mot1-301 growth rescue. growth rescue, % at 18.8 µM. AID 2716. actives 1% (n = 320,000). S. cerevisiae Mot1-301 growth rescue, ATP luminescence, 38.5C; percent above DMSO median, 100 means doubled;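 active = every valid replicate shows activation above 250% relative to neutral control wells; inactive = the rest, any valid replicate at or below 250%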;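 note: OY570 slx delta 5 strain wells were the positive control but not used for scaling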
Efflux pump inh: antifungal efflux pump inhibition, Nile Red retention | AID 485275 | actives 0.44% (n = 330,000) | inhibition, % at 10 µM | S. cerevisiae Candida pump triplex;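 active = plate passing quality check with inhibition over a set limit, or well fluorescence over plate mean plus 4 SD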;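 note: Nile Red retained in pooled yeast measured as flow cytometry median fluorescence; 0% = buffer negative control and 100% = Enniatin B positive control; higher means more Nile Red kept so more efflux inhibition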
Statin myotox sup: suppressors of simvastatin-induced myotoxicity in C2C12 myotubes; rescue of ATP level, % at 7.49 µM; ATP luminescence, 48 h; scaled: DMSO 0, geranylgeraniol control 100; actives 0.78% (n = 330,000);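 active = mean ATP rescue above about 67%, or every replicate alone reaching that limit, limit read from the data, passing the limit was not always enough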;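 note: myotubes were challenged with 10 µM simvastatin during compound exposure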
Cneo AK release: Cryptococcus neoformans lysis via adenylate kinase release | C. neoformans lysis, adenylate kinase release luminescence, 4 h; normalised: neutral wells 0, clomiphene wells 100 | lysis activity, % at 15 µM | actives 0.2% (n = 360,000);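 active = mean lysis activity across replicates of at least 80%, whatever share of replicates individually reach that level; inactive = mean lysis activity below 80%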
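Material: C. neoformans cells | Amount: Yeast cell density of 5 × 10^6 cells/mL | Medium: Fresh YPD growth medium | Dosing: Single dose | Times: Static 4 h at 37 °C with compound, 1 h detection | Detection: AK luminescence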
Cmpd fluor yeast: counter-screen for efflux pump inhibitors: compound fluorescence; S. cerevisiae AD/pABC3, flow cytometry; actives 4% (n = 1,700); AID 588517; fluorescence ratio to DMSO, % at 10 µM; shares compounds with Efflux pump inh;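 active = fluorescence ratio to DMSO above its plate's cutoff, the plate mean ratio plus 5 SD, cut at about 210% in these data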;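 note: unstained yeast with no Nile Red so the signal is compound autofluorescence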
CaMdr1 efflux inh: blocks the Candida albicans Mdr1 efflux pump in yeast; inhibition, % at 10 µM; actives 1% (n = 1,700); shares compounds with Efflux pump inh; S. cerevisiae AD/CaMDR1, Nile Red efflux, flow cytometry; AID 588518; in the data active = inhibition above about 26%;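 note: 0% = DMSO vehicle and 100% = reference inhibitor; higher means more Nile Red retained so more efflux inhibition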
CaCdr2 efflux inh: inhibitors of Candida albicans Cdr2 efflux pump. S. cerevisiae AD/CaCDR2, Nile Red retention, flow cytometry. actives 4% (n = 1,700). shares compounds with Efflux pump inh. Nile Red retention ratio vs DMSO, % at 10 µM; in the data active = Nile Red retention ratio vs DMSO above about 190%;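 note: higher ratio means more blocking of Cdr2 efflux of the dye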
CaCdr1 efflux inh: inhibitors of Candida albicans Cdr1 efflux pump; shares compounds with Efflux pump inh; S. cerevisiae AD/CaCDR1, Nile Red efflux, flow cytometry; inhibition, % at 10 µM; actives 1% (n = 1,700); AID 588522;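 active = inhibition above the screen-wide mean plus twice its standard deviation, cut at about 32% in these data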
Starred values were filed as active, the others as inactive; nt = not tested or not shown.

SMILES	Mot1-301 SUMO	Efflux pump inh	Statin myotox sup	Cneo AK release	Cmpd fluor yeast	CaMdr1 efflux inh	CaCdr2 efflux inh	CaCdr1 efflux inh
COc1ccc2cc(C(C)C(=O)Nc3cccc(S(=O)(=O)N(C)C)c3)ccc2c1 (centres undefined)	-23	3.2*	7	-4	100	0	94	0
O=C1c2ccccc2C(=O)c2cc(N3CCCCC3)ccc21	nt	nt	-34	-2	nt	nt	nt	nt
CC(C)C(=O)Nc1ccc(C(=O)N2CCCCCC2)cc1	-18	0	-17	-4	nt	nt	nt	nt
CCNC(=S)NC1CC2CCCC(C1)N2Cc1ccc(C)cc1 (centres undefined)	13	0	0	1	nt	nt	nt	nt
Cc1ccnc(SCc2cn3c(C)cccc3n2)n1	-2	1.1*	nt	nt	100	0	96	0
CCN(CC)CCN(C(=O)c1ccc(C(C)=O)cc1)c1nc2ccc(Cl)cc2s1	4	0	nt	nt	nt	nt	nt	nt
CCc1ccc(N2C(=O)CN(Cc3ccc(OC)c(OC)c3)C2=S)cc1	10	0	nt	9	nt	nt	nt	nt
CCC(Sc1nc2ccccc2[nH]1)C(=O)Nc1ccc(NC(C)=O)cc1 (centres undefined)	-9	0.7*	nt	nt	103	0	91	0
Cc1ccc(CNC(=O)CCc2c(C)nn(-c3ccc(N4CCOCC4)nn3)c2C)cc1	4	2.0*	3	0	100	0	112	0
C[C@@H]1CCCCO[C@H](CN(C)S(=O)(=O)c2cn(C)cn2)[C@H](C)CN([C@H](C)CO)C(=O)c2cc(NS(=O)(=O)c3ccc(F)cc3)ccc2O1	nt	nt	26	0	nt	nt	nt	nt
C/C(=N\Nc1nc(N)cc(Cl)n1)c1ccc(F)cc1	-2	0.5*	-7	-1	100	0	101	0
O=C(COC(=O)c1ccccc1Br)NCCN1C(=O)CSC1=O	-7	1.1*	nt	nt	99	0	93	0
Cc1ccc(SCC(=O)N(Cc2nc(-c3ccccc3)no2)C(C)C)cc1	-10	1.5*	nt	-1	99	0	106	0
O=C(CSc1nnc(-c2ccccc2O)n1Cc1ccccc1)NNC(=O)c1ccccc1O	-13	29*	nt	nt	91	0	97	0
CCCCCCCCCCOC(=O)Cn1c(COc2cccc(C)c2)[n+](C)c2ccccc21	69	1.0*	-116	-1	110	0	120	0
CCOC(=O)c1c(NC(=O)CN2CCCCC2)sc(C)c1C	-5	0	nt	nt	nt	nt	nt	nt
CNc1nc(SC)nc(N2CCOCC2)n1	-3	0	-5	1	nt	nt	nt	nt
CC(C)NC(=O)Nc1ccc2c(c1)C(=O)N([C@H](C)CO)C[C@H](C)[C@H](CN(C)S(=O)(=O)c1cccs1)OCCCC[C@H](C)O2	nt	nt	nt	3	nt	nt	nt	nt
COc1ccc(C(=O)CSc2nnc(CNc3ccc(C)cc3C)n2Cc2ccco2)cc1	60	1.1*	nt	1	106	0	103	0
O=C(COC(=O)c1cccc(Cl)c1Cl)NCCN1C(=O)CSC1=O	-14	0	nt	nt	112	0	108	0
O=P(O)(CCc1ccccc1)CN1CCCCC1	-5	0	34	-1	nt	nt	nt	nt
O=C(CN1C(=O)CC(c2ccco2)Sc2ccccc21)Nc1ccc2c(c1)OCCO2 (centres undefined)	2	0.7*	4	nt	101	0	96	0
COc1ccccc1NC(=O)COC(=O)C1C2CC3OC(=O)C1C3C2 (centres undefined)	597	0	21	-2	nt	nt	nt	nt
Cc1ccc(C)c(N2CCN(C(=O)CCCN3C(=S)NC(C)(C)CC3C)CC2)c1 (centres undefined)	-11	0	nt	-1	nt	nt	nt	nt
CCN(CC)c1ccc(/C=C/C(=O)c2cccnc2)cc1	-9	69*	1	1	115	12	101	0
SMILES	Mot1-301 SUMO	Efflux pump inh	Statin myotox sup	Cneo AK release	Cmpd fluor yeast	CaMdr1 efflux inh	CaCdr2 efflux inh	CaCdr1 efflux inh
Cc1cc(C)n2c(SCC(=O)Nc3cc(S(=O)(=O)N(C)C)ccc3C)nnc2n1	9	0	2	3	nt	nt	nt	nt
Cc1c(/C=N/NC(=O)c2cc(Br)ccc2O)c(=O)n(C)c(=O)n1C	189	0.5*	6	3	105	1	102	0
COc1ccc(Br)cc1/C=c1\sc2nc(-c3ccco3)nn2c1=O	17	1.1*	-2	-1	107	0	109	0
CN1C(=O)C2CN(CCc3ccccc3)CNC2N(C)C1=O (centres undefined)	-13	0	-4	-2	nt	nt	nt	nt
CC1(C)Cc2c(sc(NC(=O)COc3ccc(Cl)cc3Cl)c2C(N)=O)C(C)(C)N1	-25	0.6*	-18	0	102	0	110	0
O=C/C=C/c1coc2ccc3ccccc3c2c1=O	12	0	nt	nt	nt	nt	nt	nt
COc1cc2c(cc1OC)CN(C(=S)Nc1ccc(C)cc1C)CC2	-4	1.1*	nt	nt	103	0	102	0
Cc1c(C(=O)Nc2cnccn2)oc2ccccc12	382	0	-89	0	nt	nt	nt	nt
O=C(Nc1ccc(Cl)cc1)OCc1cncs1	-2	0	nt	-1	nt	nt	nt	nt
COc1ccc(C)cc1S(=O)(=O)N1CCN(c2ccccc2)CC1	11	0	7	-3	nt	nt	nt	nt
COc1ccccc1CNc1ncnc2sccc12	-11	0	-24	-2	nt	nt	nt	nt
CC(C)(C)NC(=O)c1nc2nc(-c3ccccc3)cc(C(F)(F)F)n2n1	-8	8.2*	1	-5	103	0	98	0
CC1=NN(c2nc3ccccc3[nH]2)C(=O)/C1=C/N(C)C	-59	2.4*	nt	nt	112	0	104	0
Cc1cc(O)c(/C=N/Nc2ccc(Cl)cc2)c(=O)o1	127	0	nt	nt	nt	nt	nt	nt
Cc1ccc(-c2nnc(-n3nc(C)cc3C)c3ccccc23)cc1	-3	1	nt	nt	nt	nt	nt	nt
N#CCCn1c(SCC(=O)NCCc2ccc(F)cc2)nc2ccccc21	5	0	nt	0	nt	nt	nt	nt
O=C(Cc1c2ccccc2nc2ccccc12)c1ccccc1	25	15*	nt	nt	92	0	106	0
Cc1cc(=O)c2ccc(Cl)cc2[nH]1	-21	0	2	7	nt	nt	nt	nt
CCOC(=O)N1CCC2(CC1)NCCc1c2[nH]c2ccccc12	36	0.9*	nt	nt	97	0	97	0
